# S1P3 agonist – human S1P3 receptor agonists, primary screen, cell-based, primary and confirmation, NFAT-BLA reporter; actives 0.1% (n = 60,000); AID 373, 2006; activation, % at 4.5 µM; Sphingosine 1-phosphate receptor 3 (Homo sapiens), Q99500; S1P3 NFAT-BLA reporter cells, agonism, FRET ratio; relative to 1 µM S1P, basal subtracted;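 active = activation above the screen-wide mean plus 3 SD, cut at about 4.5% in these data, passing the limit was not always enough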
#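 Assay system: stable CHO line with human S1P3, Gα16, NFAT-BLA reporter; Detection: FRET β-lactamase substrate fluorescence, excitation 405 nm, 460/535 nm emission ratio, background-subtracted; Read-out: percent activation versus median 1 µM S1P response, basal-subtracted, per plate; Incubation: cells plated overnight, compound 4 h 37 °C, substrate 2 h RT.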
# PKA inh – inhibitors of human PKA kinase activity, primary screen, biochemical, ATP-depletion luminescence, Kemptide substrate | PKA Kemptide phosphorylation, Kinase-Glo ATP luminescence | inhibition, % at 6 µM | actives 0.1% (n = 65,000) | AID 524, 2006;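 active = inhibition above the screen-wide mean inhibition plus 3 SD, cut at about 21% in these data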
# MMP13 inh – human MMP13 inhibitors, primary screen, biochemical, FRET peptide cleavage; Collagenase 3 (Homo sapiens), P45452; MMP-13 fTHP FRET cleavage, Mca fluorescence; AID 570, 2006; actives 0.07% (n = 65,000); inhibition, % at 4 µM;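 active = inhibition above the mean of compound-free control plate wells plus 3 SD, cut at about 14% in these data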;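 note: 0% = DMSO wells and 100% = wells with reference MMP-13 inhibitor after basal subtraction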
# ROCK2 inh – inhibitors of human ROCK2 kinase, primary screen, biochemical, high-throughput, luminescence; Rho-associated protein kinase 2 (Homo sapiens), O75116; purified ROCK2, Kinase-Glo ATP depletion luminescence; inhibition, % at 6 µM; actives 0.35% (n = 60,000); AID 604, 2007;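 active = inhibition above the screen-wide mean inhibition plus 3 SD, cut at about 18% in these data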;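 note: plate controls were DMSO wells for no effect and Y-27632 control wells after no-enzyme background subtraction for full effect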
# S1P1 ag-PAM – S1P1 agonists and agonism potentiators, primary screen, cell-based, primary and confirmation screens, CRE-bla reporter. Sphingosine 1-phosphate receptor 1 (Homo sapiens), P21453. AID 449, 2006. actives 0.57% (n = 56,000). activation, % at 9.5 µM. S1P1 CRE-bla cells, forskolin, beta-lactamase FRET, potentiator mode; S1P1 agonist co-added at EC20, 2 nM; 100% = saturating reference agonist, 0% = basal;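 active = activation above a cutoff set at the mean activation of all tested compounds plus 3 SD, cut at about 54% in these data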;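 note: forskolin at 4 µM as EC80 and the EC20 agonist is SEW2871; 100% = SEW2871 at its EC100 plus forskolin at EC80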
# Target sequence (P21453 whole entry, looked up): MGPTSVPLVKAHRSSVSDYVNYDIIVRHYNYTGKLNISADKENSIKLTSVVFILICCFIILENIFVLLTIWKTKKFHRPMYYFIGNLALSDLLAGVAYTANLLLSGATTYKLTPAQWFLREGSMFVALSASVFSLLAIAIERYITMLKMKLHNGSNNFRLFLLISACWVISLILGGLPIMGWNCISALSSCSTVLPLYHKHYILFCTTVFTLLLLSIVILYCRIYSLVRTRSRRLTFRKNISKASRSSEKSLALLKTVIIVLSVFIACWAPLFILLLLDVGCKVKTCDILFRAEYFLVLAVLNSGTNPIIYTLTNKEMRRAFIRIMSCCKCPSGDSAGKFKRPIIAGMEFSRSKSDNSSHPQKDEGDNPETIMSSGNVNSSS
# JNK3 inh – JNK3 kinase activity inhibitors, primary screen, biochemical, human, purified enzyme | Mitogen-activated protein kinase 10 (Homo sapiens), P53779 | HTS | inhibition, % at 8 µM | actives 0.61% (n = 60,000) | AID 746, 2007; in the data active = inhibition above about 17%;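 note: 0% = DMSO and 100% = reference inhibitor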
# The depositor's hits bear a star; · = no result shown. Most compounds without a hit are left out; they make up all but 1.2% or so of the library.
SMILES,S1P3 agonist,PKA inh,MMP13 inh,ROCK2 inh,S1P1 ag-PAM,JNK3 inh
CSc1cccc(NC(=O)c2ccco2)c1,-1.7,0.1,2.6,1.7,-12.0,4.4
CCOc1cc(-c2nnc(-c3ccco3)o2)cc(OCC)c1OCC,-0.6,0.3,-74.6,2.9,-17.6,1.4
Cc1ccc(-c2nnc(SCc3ccccc3F)o2)cc1,-0.1,11.5,5.0,2.2,92.6*,1.8
COC(=O)c1sccc1NC(=O)CN1CCN(c2ccc(F)cc2)CC1,0.5,7.2,-0.4,4.9,-6.7,46.5*
CC(C)(C)c1ccc(C(=O)CCCSC2=C(C#N)C(c3ccco3)C3=C(CCCC3=O)N2)cc1 (configuration not stated),-1.7,-0.8,-2.1,-1.9,15.5,-8.7
Cc1ccc(OCc2nc(-c3ccccn3)no2)c(Br)c1,-1.5,8.2,4.0,2.5,15.5,-0.8
O=C(O)CSc1ccc2ccccc2n1,0.5,5.9,-3.1,3.5,-5.1,17.7*
N#Cc1c(N)nc2c(c1-c1ccco1)CCCCC2,-0.6,3.2,-3.4,9.0,-52.6,31.6*
O=C(CCCn1c(=S)[nH]c2ccccc2c1=O)NCc1ccco1,-0.8,8.0,0.9,6.5,-3.0,18.9*
Cc1cn(S(=O)(=O)c2ccc(Br)c3ccccc23)cn1,-1.8,4.8,0.7,4.3,4.3,39.9*
CCn1c(CNC(=O)c2ccco2)nnc1SCC(=O)Nc1cc(C(F)(F)F)ccc1Cl,-0.5,-2.8,-6.2,-2.9,-5.7,-1.1
c1ccc2nc(N3CCOCC3)c(N3CCOCC3)nc2c1,-0.5,11.5,2.4,7.2,6.2,5.9
O=c1[nH]c(=S)c2c(n1-c1ccccc1)CCC2,-0.1,-2.3,4.5,-0.9,-6.9,17.6*
Cc1cc(C)n2ncc(C(=O)NCc3cccnc3)c2n1,-1.0,9.5,-65.7,4.2,-10.3,-1.3
COc1cccc2c(=O)c(C/C=C(/C)Cl)c(C)[nH]c12,-1.2,7.3,-50.4,0.5,·,18.4*
Cc1ccc(Cl)cc1N1CCN(CC(=O)Nc2ccc3[nH]c(=O)[nH]c3c2)CC1,-1.1,0.7,1.1,4.0,-7.0,-9.9
Cc1nc2ccc3nc(NC(=O)C4COc5ccccc5O4)sc3c2s1 (configuration not stated),0.0,2.5,-4.4,5.8,66.7*,4.1
Cc1ccc(OCCn2cc(/C(N)=N/O)c3ccccc32)cc1C,-1.0,-1.3,-2.2,0.3,68.3*,1.1
COc1ccc2cc3c(N)c(C(=O)NCc4ccco4)sc3nc2c1,-0.9,-5.8,-13.1,19.5*,-36.6,-22.7
N#C/C(=C(\O)c1ccco1)c1ccccn1,-0.5,7.3,3.0,5.7,-36.0,18.5*
COCCn1c(C)cc(C(=O)CSc2nnc(-c3cccnc3)n2-c2ccccc2F)c1C,-0.3,5.3,-6.8,0.1,98.0*,-4.5
CCOc1ccc2noc3c2c1C(=O)c1ccccc1-3,-0.3,10.5,1.5,5.5,-60.7,4.5
O=C(Nc1nccs1)c1ccc(Br)o1,1.2,11.3,5.4,4.4,4.0,18.1*
CC(=O)c1c(C)[nH]c(C(=O)OCCCCN2C(=O)c3ccccc3C2=O)c1C,-1.8,7.3,-1.0,7.0,97.1*,9.2
O=C(c1ccc2nc(-c3ccco3)c(-c3ccco3)nc2c1)N1CCN(c2ccccc2)CC1,-0.9,2.0,-2.5,-6.0,16.3,1.4
SMILES,S1P3 agonist,PKA inh,MMP13 inh,ROCK2 inh,S1P1 ag-PAM,JNK3 inh
Cc1nc2nc(C)c(CCC(=O)N3CCOCC3)c(C)n2n1,-0.1,11.5,-0.7,7.6,-19.6,-2.1
C=CCN1C(=O)C2(C(C#N)=C(N)Oc3n[nH]c(CCC)c32)c2ccccc21 (configuration not stated),-0.2,-2.1,-0.4,1.4,4.0,9.3
CCCCn1c(-c2cc(Cl)ccc2OC)n[nH]c1=S,0.1,1.6,-8.1,2.5,0.9,0.9
COc1ccc(CCn2c(N)c(C(=O)NCc3ccco3)c3nc4ccccc4nc32)cc1OC,7.3*,-12.2,-30.6,-8.3,-111.7,-5.8
O=C(CCCn1c(SCC(=O)c2ccc(Cl)cc2)nc2ccccc2c1=O)NCc1ccco1,·,1.2,6.9,·,·,·
Cc1ccccc1-c1nnc(-c2ccccc2)o1,-0.4,4.0,-14.2,2.6,-7.3,0.4
CCOC(=O)/C=C/S(=O)(=O)c1ccc(NC(C)=O)cc1,-2.0,11.2,7.1,4.2,151.7*,-1.1
CCOC(=O)CSc1nc2ccccc2c(=O)n1CCCCCC(=O)NCc1ccco1,-0.8,8.4,0.1,-1.9,19.5,23.1*
NC(=O)C1(N2CCCCC2)CCN(C(=O)CSc2nc(C(F)(F)F)cc(=O)[nH]2)CC1,-0.4,5.7,-3.6,7.4,8.9,-0.3
CCSc1nnc(NC(=O)C(Cc2ccccc2)n2cccc2)s1 (configuration not stated),-1.5,-3.1,-2.5,-5.3,58.4,1.8
O=c1c2ccccc2cnn1-c1nc2ccccc2s1,-1.3,-21.7,-5.2,-9.8,23.5,0.0
Cc1cc2nc(-c3ccc(NC(=O)C(C)C)cc3)oc2cc1C,-2.2,2.2,-153.6,-1.4,108.3*,-5.0
CCOC(=O)C(C)n1ncn2cccc2c1=O (configuration not stated),-0.2,5.9,4.5,6.4,-0.6,3.6
Cn1c(C(=O)N2CCCc3ccccc32)cc2sccc21,0.9,-1.5,-10.9,-1.0,85.7*,3.4
C/C(NCc1cccnc1)=C(\C#N)C(=O)NCc1ccccc1,0.5,2.2,3.6,1.8,-16.1,0.6
CCC(=O)Nc1ccc(S(=O)(=O)Nc2cccnc2)cc1,0.1,4.4,3.5,-7.5,·,3.3
Cc1ccc2nc(Cc3ccc(N)cc3)oc2c1,-0.5,11.9,-1.7,3.4,-5.2,20.5*
CCOc1ccc(-c2nc(CSCC(=O)N3CCN(c4cccc(OC)c4)CC3)c(C)o2)cc1,-0.6,-6.1,4.8,-3.6,69.3*,3.1
COc1ccc(Cl)cc1-c1n[nH]c(=S)o1,-0.5,9.7,1.2,9.6,·,37.3*
CN(C)c1nc(N)nc(CSc2nc3cc(Cl)ccc3o2)n1,0.1,0.5,2.8,5.8,5.9,1.6
CCCCOc1ccc(S(=O)(=O)Nc2cccnc2)cc1,-1.2,7.4,0.8,8.3,84.6*,-3.3
CCOc1ccccc1NC(=O)COc1cccc(-n2cnnn2)c1,0.6,3.6,0.5,1.6,-7.4,23.0*
Cc1cccc(N2CCN(C(=O)C3CCN(c4nnc(-n5cccc5)s4)CC3)CC2C)c1 (configuration not stated),0.1,4.7,-1.7,6.0,31.6,0.8
Clc1ccc(OCc2nc(-c3ccncc3)no2)c(Br)c1,-0.4,-1.4,-10.2,0.8,72.0*,-1.0
